Data set [1] concerns LU387. As to the kind of experiment: Antitumor activity against human LU387 cells xenografted female athymic NMRI mouse model assessed as reduction in tumor size at 20 mg/kg,iv administered twice daily intermittent for 1 days on/6 days off. In kind it is functional, organism-based. The settings on record: time 7.0 day, in the assay text read “once daily” for “twice daily”. Put shortly:
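LU387 patient-derived tumor fragments (4–5 mm) transplanted s.c. into the flank of nude mice. Treatment started at ~40 mm2. Paclitaxel i.v. at 20 mg/kg once weekly (1 on/6 off). Tumor area (longest diameter × perpendicular) measured by caliper two to three times weekly. T/C computed from end-of-study tumor areas; 8–10 mice/group.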

In data set [2] the test system is A2780cis. Kind of data set: Antitumor activity against human A2780cis cells implanted female athymic NMRI mouse model assessed as induction in KNL1 at Thr-875 phosphorylation at 24 mg/kg,iv administered once for 1 day by immunohistochemical staining. In kind it is functional, organism-based. Put shortly: (§1)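 A2780cis tumors (2×10^6 cells in 100% Matrigel, s.c.) in female NMRI nude mice. Paclitaxel i.v. once at 24 mg/kg on day 1, started at ~52–60 mm2 tumor area. Tumors harvested 36 h after first treatment. Paraffin sections stained with rabbit anti-pThr875 KNL1 or anti-CASC5 (total KNL1), both 1:400. Positive pixels above background scored in three fields per slide.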

Data set [3] relates to A2780cis. Kind of data set: Antitumor activity against human A2780cis cells implanted female athymic NMRI mouse model assessed as change in KNL1 total level at 24 mg/kg,iv administered for 1 day by immunohistochemical staining. Format: functional, organism-based. Put shortly:
as §1

Data set [4] relates to A2780cis. Kind of data set: Antitumor activity against human A2780cis cells xenografted in female athymic NMRI mouse assessed as increase in necrosis at 24 mg/kg,iv administered once for 1 day and measured after 8 hrs by H&E staining.
Data set [5] deals with A2780cis. Kind of data set: Antitumor activity against human A2780cis cells xenografted in female athymic NMRI mouse assessed as increase in apoptosis at 24 mg/kg,iv administered once for 1 day and measured after 8 hrs by H&E staining.
Data set [6] concerns A2780cis. Kind of data set: Antitumor activity against human A2780cis cells xenografted in female athymic NMRI mouse assessed as induction in atypical mitoses at 24 mg/kg,iv administered once for 1 day and measured after 8 hrs by H&E staining.
Data set [7] relates to KATO III stomach cancer cell line. As to the kind of experiment: Antiproliferative activity against human KATO III stomach cancer cell line assessed as cell growth inhibition incubated for 96 hrs by MTS assay. In kind it is functional, cell-based.
Data set [8] in a line: Half life in male Wistar rat plasma at 0.5 mg/kg, iv measured after 24 hrs by LC/-MS/MS analysis. In kind it is ADME, organism-based.
Data set [9] is described as follows: Volume of distribution at steady state in male Wistar rat plasma at 0.5 mg/kg, iv measured after 24 hrs by LC/-MS/MS analysis. The settings on record: read-out: Vdss. In kind it is ADME, organism-based.
The nature of data set [10]: Clearance in male Wistar rat blood at 0.5 mg/kg, iv measured after 24 hrs by LC/-MS/MS analysis. Format: ADME, organism-based.
A short description of data set [11]: Tmax in male Wistar rat plasma at 0.5 mg/kg, po measured after 24 hrs by LC/-MS/MS analysis. Format: ADME, organism-based. Put shortly: (§2)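 Male Wistar rats given 0.5 mg/kg orally. Plasma collected from 8 min to 24 h, precipitated with ice-cold acetonitrile (1:5), and analysed by LC/MS-MS. Cmax and Tmax read directly from concentration–time profiles.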
Data set [12] is described as follows: Cmax in male Wistar rat plasma at 0.5 mg/kg, po measured after 24 hrs by LC/-MS/MS analysis. In kind it is ADME, organism-based. The essentials: as §2
Data set [13] is described as follows: Oral bioavailability in male Wistar rat plasma at 0.5 mg/kg measured after 24 hrs by LC/-MS/MS analysis. Format: ADME, organism-based.
Data set [14] is described as follows: Half life in female CD1 mouse plasma at 1 mg/kg, iv measured after 24 hrs by LC/-MS/MS analysis. In kind it is ADME, organism-based. The essentials:
(§3)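 Female CD1 mice received a single iv bolus of 1.0 mg/kg in 50% PEG 400, 10% ethanol and 40% water. Plasma was sampled at 2, 5, 15, 30 and 45 min and at 1, 2, 4, 6, 8 and 24 h, precipitated with ice-cold acetonitrile (1:5), and supernatants were quantified by LC/MS-MS. Parameters were estimated from plasma concentration data, with AUC by the log-linear trapezoidal rule.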

A short description of data set [15]: Volume of distribution at steady state in female CD1 mouse plasma at 1 mg/kg, iv measured after 24 hrs by LC/-MS/MS analysis. Format: ADME, organism-based. The settings on record: read-out: Vdss. The essentials: as §3
A short description of data set [16]: Clearance in female CD1 mouse blood at 1 mg/kg, iv measured after 24 hrs by LC/-MS/MS analysis. Format: ADME, organism-based. Put shortly: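 Single dose to female mice, i.v. as bolus (1.0 mg/kg) or oral (1 mg/kg), in 50% PEG 400/10% ethanol/40% water. Plasma sampled up to 24 h: 2 min–24 h after i.v., 8 min–24 h after p.o. Samples precipitated with ice-cold acetonitrile (1:5) and analysed by LC/MS-MS. AUC by log-linear trapezoidal rule; Cmax and Tmax read directly from the profiles.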

A short description of data set [17]: Antitumor activity against human A2780cis cells xenografted female athymic NMRI mouse model assessed as T/C ratio at 5 mg/kg, po administered twice daily intermittent for 2 days on/5 days off. In kind it is functional. The note with it: time 7 day.
Data set [18] in a line: Toxicity in human A2780cis cells xenografted female athymic NMRI mouse model assessed as change in body weight at 5 mg/kg, po administered twice daily intermittent for 2 days on/5 days off. In kind it is organism-based. The note with it: in vivo, 168 h, time 7 day. The essentials: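 A2780cis cells (2×10^6 in 100% Matrigel) implanted s.c. in athymic mice. Treatment started at ~30 mm2. Oral dosing twice daily, 2 days on/5 days off, with PEG 400/ethanol/Solutol vehicle controls. Dose based on individual body weight. Body weight monitored two to three times weekly as toxicity measure; >20% loss deemed toxic.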

Data set [19] concerns NCI-H1299. As to the kind of experiment: Synergistic antitumor activity against human NCI-H1299 cells xenografted female athymic NMRI mouse model assessed as MTD at 3 mg/kg,po administered twice daily intermittent for 2 days on/5 days off in the presence of paclitaxel relative to control. In kind it is functional. The settings on record: time 7 day.
The nature of data set [20]: Synergistic toxicity in human NCI-H1299 cells xenografted female athymic NMRI mouse model assessed as body weight loss at 3 mg/kg,po administered twice daily intermittent for 2 days on/5 days off in the presence of paclitaxel relative to control. In kind it is organism-based. The note with it: in vivo, 168 h, time 7 day. The essentials:
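NCI-H1299 cells (3×10^6 in 100% Matrigel) implanted s.c. in the inguinal region of athymic mice. Treatment started on day 8 at ~30 mm2. Mps1 inhibitor given p.o. 3 mg/kg twice daily, 2 days on/5 off. Paclitaxel i.v. 20 mg/kg once weekly, given within 1 h of the inhibitor on the same day. Body weight tracked two to three times weekly; >20% loss deemed toxic.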

Data set [21] in a line: Antitumor activity against human A2780cis cells implanted female athymic NMRI mouse model assessed as reduction in KNL1 at Thr-875 phosphorylation at 4 mg/kg,po administered for 2 days by immunohistochemical staining relative to control. In kind it is functional. Also noted: scale not given: the % may be the effect or the level left. The settings on record: time 2 day.
Data set [22] can be described thus: Antitumor activity against human A2780cis cells implanted female athymic NMRI mouse model assessed as reduction in KNL1 at Thr-875 phosphorylation at 2 mg/kg,po administered for 2 days by immunohistochemical staining relative to control. In kind it is functional. Set-up: scale not given: the % may be the effect or the level left. The note with it: time 2 day.

Data set [23] can be described thus: Tmax in female NMRI mouse plasma at 1 mg/kg, po measured after 24 hrs by LC/-MS/MS analysis.
The nature of data set [24]: Cmax in female NMRI mouse plasma at 1 mg/kg, po measured after 24 hrs by LC/-MS/MS analysis.
Data set [25] can be described thus: Oral bioavailability in female NMRI mouse plasma at 1 mg/kg measured after 24 hrs by LC/-MS/MS analysis.
For data set [26], the system named is Caov-3 cell line. As to the kind of experiment: Antiproliferative activity against human Caov-3 cell line assessed as cell growth inhibition incubated for 96 hrs by crystal violet staining. The note with it: Caov-3, 96 h.
The test system of data set [27] is LXF-289 cell line. As to the kind of experiment: Antiproliferative activity against human LXF-289 cell line assessed as cell growth inhibition incubated for 96 hrs by crystal violet staining. The note with it: LXF-289, 96 h.
The test system of data set [28] is SUM149PT. As to the kind of experiment: Synergistic antitumor activity against human SUM149 cells xenografted female athymic NMRI mouse model assessed as MTD at 1.5 mg/kg,po administered twice daily intermittent for 2 days on/5 days off measured after 48 days treatment in the presence of paclitaxel relative to control. The settings on record: time 48 day.

Active and inactive are the calls of the source. The rule behind the calls is not given here. Where only a bound is given, the exact number is not on record here.

Take `CC(=O)O[C@H]1C(=O)[C@@]2(C)[C@H]([C@H](OC(=O)c3ccccc3)[C@]3(O)C[C@H](OC(=O)[C@H](O)[C@@H](NC(=O)c4ccccc4)c4ccccc4)C(C)=C1C3(C)C)[C@]1(OC(C)=O)CO[C@@H]1C[C@@H]2O`: the result in data set [1], in data set [2], in [3], in data set [4], in [5] and in data set [6] was Active.
Regarding `COc1ccc(Oc2cc(NCCC(F)(F)F)c3ncc(-c4ccc(C(=O)NC5CC5)c(C)c4)n3n2)c(F)c1F` [BAY-1217389], the results for the IC50 in [7], in data set [26] and in [27] were above 300 nM, 36 nM and 3.3 nM, respectively. Moreover, the half-life in data set [8] was 7.8 h; in data set [14] it was 4.1 h. For the same molecule, the Vd in data set [9] worked out at 2.2 L/kg; in [15], 2.7 L/kg. In addition, the figures for the clearance in data set [10] and in data set [16] were 9 mL/min/kg and 13.7 mL/min/kg, respectively. The figures for the Tmax in data set [11] and in data set [23] were 1.5 h and 7 h, respectively. The Cmax is 177 ng/mL in [12] and 74 ng/mL in data set [24]. Also, the values for the bioavailability in data set [13] and in [25] were 73% and 37%, respectively. In data set [17], the T/C is 0.53. Besides, the Activity entry is “Non-Toxic” in data set [18], above 10% in data set [20], 80% in data set [21] and 60% in data set [22]. Besides, the results for the MED in data set [19] and in [28] were 60% and 30%, respectively.

The values are drawn from ChEMBL document CHEMBL5678814, “Novel Mps1 Kinase Inhibitors with Potent Antitumor Activity” (Mol Cancer Ther, 2016).
